Experimental findings from ChEMBL document CHEMBL2434890, “Design, synthesis and structure-activity relationship of novel quinoxaline derivatives as cancer chemopreventive agent by inhibition of tyrosine kinase receptor” (Eur J Med Chem, 2013) are described below.

Common to all, as to format: cell-based
For data set [1], the system named is Raji. Kind of data set: Inhibition of TPA-induced EBV early antigen activation infected in human Raji cells assessed as antigen activity at 10 mol ratio/TPA after 48 hrs by immunofluorescence method relative to control. The conditions noted are these: human gammaherpesvirus 4. Details: scale not given: the % may be the effect or the level left; call rule not given here.
The subject of data set [2] is Raji. Kind of data set: Inhibition of TPA-induced EBV early antigen activation infected in human Raji cells assessed as antigen activity at 500 mol ratio/TPA after 48 hrs by immunofluorescence method relative to control. Details: scale not given: the % may be the effect or the level left. Particulars: human gammaherpesvirus 4.
The test system of data set [3] is Raji. Kind of data set: Inhibition of TPA-induced EBV early antigen activation infected in human Raji cells assessed as antigen activity at 1000 mol ratio/TPA after 48 hrs by immunofluorescence method relative to control. Also noted: scale not given: the % may be the effect or the level left. The conditions noted are these: human gammaherpesvirus 4.
In data set [4] the test system is Raji. Kind of data set: Inhibition of TPA-induced EBV early antigen activation infected in human Raji cells after 48 hrs by immunofluorescence method relative to control. The conditions noted are these: human gammaherpesvirus 4.
A short description of data set [5]: Cytotoxicity against human Raji cells assessed as cell viability at 1000 mol ratio/TPA after 48 hrs by trypan blue staining method. Particulars: read-out: Activity. The essentials: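 Raji cells were treated as in the EBV-EA assay: 48 h at 37 °C with 4 mM n-butyric acid, […] and compound in DMSO (ca. 0.7%), dosed by mol ratio to TPA. Viability of the treated cells was determined by trypan blue staining.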

The test system of data set [6] is Raji. Kind of data set: Inhibition of TPA-induced EBV early antigen activation infected in human Raji cells assessed as antigen activity at 100 mol ratio/TPA after 48 hrs by immunofluorescence method relative to control. Also noted: scale not given: the % may be the effect or the level left. Particulars: human gammaherpesvirus 4.
Data set [7] in a line: Inhibition of TRK in human HepG2 cells after 48 hrs by ELISA. The essentials:
(§1)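 HepG2 or MCF-7 cells, kept in DMEM with 10% heat-inactivated FCS and penicillin, seeded at 0.50×10⁶ per flask and treated 48 h at 37 °C, 5% CO₂ with compound in DMSO (2.5–40 μg/ml). Cells were homogenized in saline. TRK level was measured by double-antibody sandwich ELISA (OD 450 nm) against a standard curve, in triplicate. IC50 = 50% reduction of TRK relative to untreated cells.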
A general note: In an ELISA, binding on a coated surface is turned into a signal by an enzyme label.

A short description of data set [8]: Inhibition of TRK in human MCF7 cells after 48 hrs by ELISA. The essentials:
as §1

As to `O=C1CCC(=O)N(c2nc3ccccc3[nH]c2=O)N1`, the Activity in the data set with Raji [1] was determined as 100%; in the data set on Raji [2], 47.7%; with Raji [3], 16.7%; in the data set on Raji [6], 82.8%. For the same molecule, in the data set with Raji [4], the inhibition entry was “Dose-dependent effect”. For the same molecule, the viability at 48 h, 1000 mol ratio/TPA in data set [5] is 60%.
As usually defined, the IC50 is the concentration that inhibits the measured activity by half. As for `CN(C)c1ccc(/C=N/Nc2nc3ccccc3[nH]c2=O)cc1`, the IC50 is 9.8 nM in data set [7] and 11.8 nM in data set [8]. Further, the Activity stood at 100% in the data set on Raji [1], 42.2% with Raji [2], 13.9% with Raji [3] and 71.7% with Raji [6]. For the same molecule, in the data set on Raji [4], the inhibition result was “Dose-dependent effect”. The viability at 48 h, 1000 mol ratio/TPA in data set [5] amounted to 60%.
With `Oc1nc2ccccc2n2c(O)nnc12`, the IC50 is 25 nM in data set [7] and 30 nM in data set [8]. In addition, the Activity in the data set on Raji [1] came out at 100%; in the data set with Raji [2], 47.2%; in the data set with Raji [3], 15.6%; with Raji [6], 79.1%. Besides, the inhibition result in the data set with Raji [4] is “Dose-dependent effect”. In addition, in data set [5], the viability at 48 h, 1000 mol ratio/TPA amounted to 60%.
With `O=c1[nH]c2ccccc2n2c(=O)c(O)nnc12`, the IC50 in data set [7] worked out at 20 nM; in data set [8], 27.8 nM. For the same molecule, the Activity in the data set with Raji [1] was found to be 100%; with Raji [2] it was 47%; in the data set on Raji [3], 14.2%; in the data set with Raji [6] it was 78.6%. Further, the inhibition result with Raji [4] is “Dose-dependent effect”. The viability at 48 h, 1000 mol ratio/TPA in data set [5] came to 60%.
As for `CN1C(=S)NNC12Nc1ccccc1NC2=O` (stereo not given), the Activity in the data set on Raji [1] is 100%; with Raji [2], 48.3%; in the data set with Raji [3] it was 18.7%; in the data set on Raji [6], 84.6%. Further, the inhibition result in the data set on Raji [4] is “Dose-dependent effect”. Moreover, in data set [5], the viability at 48 h, 1000 mol ratio/TPA was 60%.
As to `N=c1c(O)nnc2c(=O)[nH]c3ccccc3n12`, the IC50 in data set [7] amounted to 18 nM; in data set [8], 20.2 nM. Moreover, the Activity came out at 100% in the data set on Raji [1], 47.1% in the data set with Raji [2], 15% in the data set on Raji [3] and 79% in the data set with Raji [6]. For the same molecule, the inhibition result in the data set on Raji [4] was “Dose-dependent effect”. In data set [5], the viability at 48 h, 1000 mol ratio/TPA was determined as 60%.
As for `O=c1[nH]c2ccccc2nc1Cl`, the Activity was 100% with Raji [1], 48.5% in the data set with Raji [2], 16.7% with Raji [3] and 80.2% with Raji [6]. The inhibition result with Raji [4] was “Dose-dependent effect”. In addition, the viability at 48 h, 1000 mol ratio/TPA in data set [5] was 50%.
Turning to `COc1cccc2c1C(=O)c1c(O)c3c(c(O)c1C2=O)C[C@@](O)(C(=O)CO)C[C@@H]3O[C@H]1C[C@H](N)[C@H](O)[C@H](C)O1` [DOXORUBICIN], the figures for the IC50 in data set [7] and in data set [8] were 2.5 nM and 3.2 nM, respectively.
For the molecule `C=CCn1c(=O)c(N/N=C/c2ccc(N(C)C)cc2)nc2ccccc21`, the figures for the IC50 in data set [7] and in data set [8] were 2.65 nM and 2.9 nM, respectively. The Activity came to 100% in the data set with Raji [1], 41.6% in the data set with Raji [2], 10.1% in the data set on Raji [3] and 73.2% in the data set on Raji [6]. The inhibition result with Raji [4] was “Dose-dependent effect”. For the same molecule, the viability at 48 h, 1000 mol ratio/TPA in data set [5] came out at 60%.
With `O=C1CC(=O)N(c2nc3ccccc3[nH]c2=O)N1`, the Activity with Raji [1] amounted to 100%; in the data set on Raji [2], 48%; with Raji [3] it was 17.5%; in the data set on Raji [6], 83.9%. Also, in the data set with Raji [4], the inhibition result is “Dose-dependent effect”. The viability at 48 h, 1000 mol ratio/TPA in data set [5] amounted to 60%.
Turning to `CCOC(=O)Cn1c(=O)c(N/N=C/c2c(OC)cccc2OC)nc2ccccc21`, the IC50 in data set [7] was determined as 4.1 nM; in data set [8], 4.6 nM. In addition, the Activity worked out at 100% with Raji [1], 45.7% in the data set with Raji [2], 13.5% with Raji [3] and 75.6% with Raji [6]. In the data set with Raji [4], the inhibition result is “Dose-dependent effect”. The viability at 48 h, 1000 mol ratio/TPA in data set [5] was found to be 60%.
In the case of `Oc1nc2ccccc2n2cnnc12`, the IC50 result in data set [7] and in data set [8] was “Not Active” throughout. Further, the Activity came to 100% with Raji [1], 48.2% in the data set with Raji [2], 18.6% with Raji [3] and 84.2% in the data set on Raji [6]. For the same molecule, the inhibition entry in the data set on Raji [4] was “Dose-dependent effect”. Besides, the viability at 48 h, 1000 mol ratio/TPA in data set [5] came out at 60%.
Turning to `CCOC(=O)Cn1c(=O)c(N/N=C/c2ccc(N(C)C)cc2)nc2ccccc21`, the values for the IC50 in data set [7] and in data set [8] were 4.5 nM and 4.85 nM, respectively. Besides, the Activity was found to be 100% with Raji [1], 47.6% in the data set on Raji [2], 12.7% in the data set on Raji [3] and 78.6% in the data set on Raji [6]. The inhibition entry with Raji [4] was “Dose-dependent effect”. The viability at 48 h, 1000 mol ratio/TPA in data set [5] came out at 60%.
As for `O=C1CN2C(=NN1)C(=O)Nc1ccccc12`, the Activity in the data set on Raji [1] worked out at 100%; in the data set with Raji [2] it was 46.3%; in the data set with Raji [3], 13.6%; in the data set on Raji [6] it was 78%. Also, in the data set with Raji [4], the inhibition entry was “Dose-dependent effect”. The viability at 48 h, 1000 mol ratio/TPA in data set [5] came out at 60%.
As to `COc1cccc(OC)c1/C=N/Nc1nc2ccccc2[nH]c1=O`, the IC50 worked out at 7.5 nM in data set [7] and 8.75 nM in data set [8]. The Activity in the data set with Raji [1] is 100%; in the data set with Raji [2], 46.6%; in the data set on Raji [3] it was 16.8%; in the data set with Raji [6] it was 81%. Besides, in the data set on Raji [4], the inhibition result was “Dose-dependent effect”. In addition, in data set [5], the viability at 48 h, 1000 mol ratio/TPA was determined as 60%.
For `O=C(c1ccccc1)N1C(=S)NNC12Nc1ccccc1NC2=O` (stereo not given), the IC50 entry in data set [7] and in data set [8] was “Not Active” in each case. Further, the Activity in the data set with Raji [1] worked out at 100%; with Raji [2], 49.1%; in the data set with Raji [3], 19.1%; in the data set on Raji [6] it was 85.2%. Moreover, the inhibition result in the data set on Raji [4] is “Dose-dependent effect”. Further, in data set [5], the viability at 48 h, 1000 mol ratio/TPA was determined as 60%.
Turning to `Oc1nc2ccccc2nc1O`, the IC50 result in data set [7] and in data set [8] was “Not Active” in each case. Further, the Activity with Raji [1] was 100%; in the data set with Raji [2], 46.8%; with Raji [3], 14.2%; with Raji [6], 78.5%. The inhibition entry in the data set with Raji [4] was “Dose-dependent effect”. For the same molecule, the viability at 48 h, 1000 mol ratio/TPA in data set [5] came out at 60%.
`CC1(C)CC[C@]2(C(=O)O)CC[C@]3(C)C(=CC[C@@H]4[C@@]5(C)CC[C@H](O)C(C)(C)[C@@H]5CC[C@]43C)[C@@H]2C1` [OLEANOLIC_ACID]: the Activity amounted to 100% in the data set on Raji [1], 30% with Raji [2], 12.7% in the data set with Raji [3] and 80% with Raji [6]. The viability at 48 h, 1000 mol ratio/TPA in data set [5] worked out at 70%.
On to `NNc1nc2ccccc2[nH]c1=O`, for which the IC50 in data set [7] was 9 nM; in data set [8], 10.2 nM. Besides, the Activity is 100% in the data set on Raji [1], 46.5% in the data set on Raji [2], 14.9% in the data set on Raji [3] and 78.1% in the data set with Raji [6]. Moreover, in the data set on Raji [4], the inhibition result is “Dose-dependent effect”. Also, the viability at 48 h, 1000 mol ratio/TPA in data set [5] is 60%.
Turning to `C=CCn1c(=O)c(N/N=C/c2c(OC)cccc2OC)nc2ccccc21`, the IC50 in data set [7] is 3.5 nM; in data set [8], 4.15 nM. In addition, the Activity stood at 100% in the data set with Raji [1], 42% in the data set on Raji [2], 10.8% in the data set with Raji [3] and 73.5% with Raji [6]. For the same molecule, the inhibition result in the data set with Raji [4] is “Dose-dependent effect”. Besides, in data set [5], the viability at 48 h, 1000 mol ratio/TPA came out at 60%.
Turning to `O=C1Nc2ccccc2N2C(O)=CNN=C12`, the Activity in the data set on Raji [1] was determined as 100%; in the data set on Raji [2], 46%; in the data set on Raji [3] it was 13.2%; in the data set with Raji [6], 77.6%. Further, the inhibition result with Raji [4] was “Dose-dependent effect”. Further, in data set [5], the viability at 48 h, 1000 mol ratio/TPA was found to be 60%.
With `CC(C)=NNc1nc2ccccc2[nH]c1=O`, the figures for the IC50 in data set [7] and in data set [8] were 15 nM and 17.2 nM, respectively. Further, the Activity in the data set on Raji [1] came out at 100%; in the data set on Raji [2], 45%; in the data set on Raji [3], 13.2%; in the data set on Raji [6], 77%. Also, in the data set with Raji [4], the inhibition result was “Dose-dependent effect”. Moreover, the viability at 48 h, 1000 mol ratio/TPA in data set [5] was 60%.
